# Measured values as given in article PMC8159897 (Angewandte Chemie (International ed. in English), 2021).
# How the values were obtained:
# Golgi of HeLa cells = experiment: Golgi accumulation; type: cell-based; conditions: pS1 10 μM, from 1 minute to 8 minutes of incubation
# Outline: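 HeLa cells first transfected 24 h with CellLight Golgi-RFP to mark the Golgi. They were then given the NBD-labelled thiophosphopeptide test compound at 10 μM and imaged live by confocal microscopy 1, 4 and 8 min after addition. Golgi-localised green (NBD) fluorescence was compared with the red Golgi-RFP signal, and the RFP stain was checked for bleed-through into the green channel.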
# [1] = Critical micelle concentration; type: physicochemical; conditions: self-assembly / aggregation (Figures S2, S16)
# [2] = tested on: alkaline phosphatase (ALP); conditions: incubated with ALP (0.1 U/mL) for about 16 minutes (Figure S15)
Structure (SMILES),enhancement of fluorescence intensity at the Golgi (Golgi of HeLa cells),critical micelle concentration (CMC) [1] [µM],conversion ratio to dephosphorylated product [2]
O=C(CCNc1ccc([N+](=O)[O-])c2nonc12)N[C@H](Cc1ccccc1)C(=O)N[C@H](Cc1ccccc1)C(=O)NCCSP(=O)(O)O [pS1],about 7 times,6.0,
O=C(Cc1ccc2ccccc2c1)N[C@H](Cc1ccccc1)C(=O)N[C@H](Cc1ccccc1)C(=O)NCCSP(=O)(O)O [pS2],,9.5,nearly fully converted
